Activity calls are given as the source filed them. The calls are words filed in the database; no cut-off is given here.
Columns and labels:
[1] = system: A549; test: Cytotoxicity in human A549 cells assessed as reduction in cell viability incubated for 72 hrs by MTT assay; settings: A549, 72 h
[2] = system: B16; test: Cytotoxicity in mouse B16 cells assessed as reduction in cell viability incubated for 72 hrs by MTT assay; assay type: functional, cell-based; settings: B16, 72 h
How it was run: (§1)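 Cells pre-incubated 24 h at 37 °C, 5% CO2, then exposed to a range of compound concentrations for 72 h. Viability read as mitochondrial MTT-to-formazan conversion, absorbance at 570 nm.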

[3] = system: MCF7; test: Cytotoxicity in human MCF7 cells assessed as reduction in cell viability incubated for 72 hrs by MTT assay; assay type: functional, cell-based; settings: MCF7, 72 h; how it was run: as §1
[4] = system: HepG2; test: Cytotoxicity in human HepG2 cells assessed as reduction in cell viability incubated for 72 hrs by MTT assay; assay type: functional, cell-based; settings: HepG2, 72 h; how it was run: as §1
[5] = system: HepG2; test: Induction of ROS generation in human HepG2 cells at 2 to 6 uM incubated for 24 hrs by DCFH-DA staining based flow cytometry; assay type: functional, cell-based
How it was run: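 HepG2 seeded at 6×10^4 cells/well and grown 24 h, then treated 24 h with 2, 4 or 6 µM. Washed with PBS and serum-free medium, loaded with serum-free DCFH-DA 30 min at 37 °C, washed twice cold. Fluorescence read by flow cytometry at 488/525 nm. Mean ± SEM, n = 3.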

[6] = system: HepG2; test: Induction of apoptosis in human HepG2 cells assessed as apoptosis level at 2 to 4 uM incubated for 24 hrs by FITC-labelled Annexin V/PI staining based flow cytometry; assay type: functional, cell-based
How it was run: (§2)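 HepG2 treated 24 h with 2, 4 or 6 µM; 0.1% DMSO vehicle control. Stained with FITC-Annexin V/PI and analysed by flow cytometry 10-15 min after staining. Annexin V+/PI- counted as early/median apoptotic, Annexin V+/PI+ as late apoptotic.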

[7] = system: HepG2; test: Induction of apoptosis in human HepG2 cells assessed as apoptosis level at 6 uM incubated for 24 hrs by FITC-labelled Annexin V/PI staining based flow cytometry (reference value: 3.4%); assay type: functional; how it was run: as §2
[8] = system: HepG2; test: Induction of apoptosis in human HepG2 cells assessed as apoptosis level incubated for 24 hrs by FITC-labelled Annexin V/PI staining based flow cytometry; assay type: functional, cell-based; how it was run: as §2

Compound | IC50 [1] | IC50 [2] | IC50 [3] | IC50 [4] | Activity [5] | Activity [6] | Activity [7] | Activity [8]
CN1CCN(CCCCOc2c(OCc3ccco3)cc(O)c3c(=O)cc(-c4ccccc4)oc23)CC1 | 3.6 µM | 3.53 µM | 2.77 µM | 4.11 µM |  |  |  | 
CN1CCN(CCCCOc2c(OCc3ccccc3)cc(O)c3c(=O)cc(-c4ccccc4)oc23)CC1 | 2.91 µM | 2.37 µM | 2.93 µM | 1.5 µM | Dose-dependent effect | inactive | 20.7% | Dose-dependent effect
O=c1cc(-c2ccccc2)oc2c(OCCCCN3CCCC3)c(OCc3ccccc3)cc(O)c12 | 1.1 µM | 3.21 µM | 1.89 µM | 4.66 µM |  |  |  | 
COc1c(OCCCCN2CCN(C)CC2)cc(O)c2c(=O)cc(-c3cccc(F)c3)oc12 | 2.09 µM | 4.52 µM | 2.89 µM | 2.58 µM |  |  |  | 
COc1ccccc1-c1cc(=O)c2c(O)cc(OCCCCN3CCN(C)CC3)c(OC)c2o1 | 6.79 µM | 9.3 µM | 5.43 µM | 2.33 µM |  |  |  | 
O=c1cc(-c2ccccc2)oc2c(OCCN(CCO)CCO)c(OCc3ccccc3)cc(O)c12 | 6.4 µM | 3.69 µM | 6.07 µM | 3.17 µM |  |  |  | 
CN1CCN(CCCCOc2c(OCc3nc4ccccc4s3)cc(O)c3c(=O)cc(-c4ccccc4)oc23)CC1 | 1.06 µM | 2.78 µM | 4.85 µM | 5.44 µM |  |  |  | 
COc1c(OCCCCN2CCN(C)CC2)cc(O)c2c(=O)cc(-c3ccc(C(F)(F)F)cc3)oc12 | 2.89 µM | 4.99 µM | 2.98 µM | 2.4 µM |  |  |  | 
O=c1cc(-c2ccccc2)oc2c(OCCCN3CCCC3)c(OCc3ccccc3)cc(O)c12 | 4.72 µM | 7.98 µM | 2.23 µM | 2.66 µM |  |  |  | 
CN(C)CCCCOc1c(OCc2ccccc2)cc(O)c2c(=O)cc(-c3ccccc3)oc12 | 1.09 µM | 3.22 µM | 3.21 µM | 2.09 µM |  |  |  | 
CN1CCN(CCCCOc2c(OCc3cccs3)cc(O)c3c(=O)cc(-c4ccccc4)oc23)CC1 | 2.1 µM | 2.12 µM | 3.18 µM | 4.56 µM |  |  |  | 
CCN(CC)CCCCOc1c(OCc2ccccc2)cc(O)c2c(=O)cc(-c3ccccc3)oc12 | 3.91 µM | 4.88 µM | 1.92 µM | 1.65 µM |  |  |  | 
O=c1cc(-c2ccccc2)oc2c(OCCCN3CCOCC3)c(OCc3ccccc3)cc(O)c12 | 8.91 µM | 10 µM | 8.72 µM | 2.43 µM |  |  |  | 
O=c1cc(-c2ccccc2)oc2c(OCCCN(CCO)CCO)c(OCc3ccccc3)cc(O)c12 | 3.15 µM | 6.89 µM | 4.23 µM | 3.55 µM |  |  |  | 
CN1CCN(CCCOc2c(OCc3ccccc3)cc(O)c3c(=O)cc(-c4ccccc4)oc23)CC1 | 3.94 µM | 3.76 µM | 1.02 µM | 3.11 µM |  |  |  | 
COc1c(OCCCCN2CCN(C)CC2)cc(O)c2c(=O)cc(-c3ccc(Br)cc3)oc12 | 2.13 µM | 4.33 µM | 3.21 µM | 2.32 µM |  |  |  | 

From ChEMBL document CHEMBL4190366, “Discovery and synthesis of novel Wogonin derivatives with potent antitumor activity in vitro” (Eur J Med Chem, 2017)
